From ChEMBL document CHEMBL5532683, “Design, Synthesis, and Bioevaluation of Transcriptional Enhanced Assocciated Domain (TEAD) PROTAC Degraders” (ACS Med Chem Lett, 2024) come the findings set out here.

The term IC50 denotes the concentration that gives 50% inhibition. A higher IC50 goes with weaker potency in that assay. Broadly, the Emax is the greatest response seen or fitted, relative to the assay's reference.

The test system of test [1] is NCI-H226. The experiment in a line: Antiproliferative activity against human NCI-H226 cells incubated for 120 hrs by Celltiter-glo luminescent assay. It is filed as functional, cell-based. Conditions: NCI-H226, 120 h. In short, it runs like this: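 5-day exposure of NF2-deficient NCI-H226 cells to compounds at a range of concentrations; IC50 taken as mean ± SEM of four independent replicates.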
For orientation: In ATP-based viability assays light output follows the ATP content of the culture.

In test [2] the target is T1, Protein cereblon-TEAD (Homo sapiens) (UniProt P28347+Q96SW2+Q15561+Q15562+Q99594). The experiment in a line: Protac activity at CRBN/TEAD in human NCI-H226 cells at 1 to 10 uM incubated for 24 hrs by Western blot analysis. Format: cell-based. Conditions: dose 1-10 µM. An outline of the steps: (§1)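 NCI-H226 cells exposed 24 h to 0.1, 1 or 10 μM compound. TEAD detected with pan-TEAD antibody by Western blot and quantified as percent degradation. Mean ± SEM of three independent replicates.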

Test [3] addresses Protein cereblon/Transcriptional enhancer factor TEF-5 (Homo sapiens) (UniProt Q96SW2+Q99594). The experiment in a line: Protac activity at CRBN (unknown origin) /Flag-tagged TEAD3 (unknown origin) transfected in HEK293T cells at 9.75 to 1000 nM pretreated with cycloheximide for 2 hrs followed by compound addition and measured after 24 hrs by Western blot analysis. Format: cell-based. The note with it: dose 9.75-1000 nM. An outline of the steps:
(§2)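 293T cells transfected separately with Flag-TEAD1, -2, -3 or -4. Pretreated 2 h with 200 μg/mL cycloheximide, then 24 h with compound at a series of concentrations. Isoform detected by anti-Flag Western blot and quantified. DC50 or maximal degradation derived. Mean ± SEM of three independent replicates.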

In test [4] the target is Protein cereblon/Transcriptional enhancer factor TEF-4 (Homo sapiens, UniProt Q96SW2+Q15562). The experiment in a line: Protac activity at CRBN (unknown origin) /Flag-tagged TEAD2 (unknown origin) transfected in HEK293T cells pretreated with cycloheximide for 2 hrs followed by compound addition and measured after 24 hrs by Western blot analysis. Format: cell-based. An outline of the steps:
as §2
(Immunoblotting shows a protein as a band on a membrane.)

Test [5] addresses T1, Protein cereblon-TEAD (Homo sapiens). As to the kind of experiment: Protac activity at CRBN/TEAD in human NCI-H226 cells at 1 uM preincubated with MG132 for 1 hr followed by compound addition and measured after 8 hrs by Western blot analysis. It is filed as cell-based. An outline of the steps:
(§3)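 Rescue design: NCI-H226 cells pretreated 1 h with BafA1, MG132, thalidomide or VT107, then cotreated 8 h with compound. Protein levels measured by Western blot.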

Test [6] addresses Protein cereblon/Transcriptional enhancer factor TEF-1 (Homo sapiens) (UniProt P28347+Q96SW2). The experiment in a line: Protac activity at CRBN (unknown origin) /Flag-tagged TEAD1 (unknown origin) transfected in HEK293T cells at 9.75 to 1000 nM pretreated with cycloheximide for 2 hrs followed by compound addition and measured after 24 hrs by Western blot analysis. It is filed as cell-based. The note with it: dose 9.75-1000 nM. An outline of the steps:
as §2

The target of test [7] is T1, Protein cereblon-TEAD (Homo sapiens). The experiment in a line: Protac activity at CRBN/TEAD in human NCI-H226 cells at 1 uM preincubated with BafA1 for 1 hr followed by compound addition and measured after 8 hrs by Western blot analysis. Format: cell-based. In short, it runs like this:
as §3

Test [8] deals with NCI-H226. The experiment in a line: Downregulation of CYR61 gene expression in human NCI-H226 cells incubated for 8 hrs by RT-qPCR analysis. Format: functional, cell-based. The note with it: dose 0.5-1 µM. An outline of the steps: (§4)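 NCI-H226 cells exposed to 0.5 or 1 μM compound for 8 h. Transcript levels measured by qPCR. Mean ± SEM of three independent replicates.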
A general note: Real-time PCR tracks product formation cycle by cycle.

The target in test [9] is Protein cereblon/Programmed cell death protein 2 (Homo sapiens) (UniProt Q96SW2+Q16342). The experiment in a line: Protac activity at CRBN/PDCD2 in human NCI-H226 cells at 0.01 to 10 uM incubated for 24 hrs by Western blot analysis. It is filed as cell-based. Conditions: dose 0.01-10 µM. An outline of the steps:
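PDCD2 degradation in NCI-H226 cells after 24 h with compound at 0.01, 0.1, 1 and 10 μM, assessed by Western blot.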

The next test relates to NCI-H2452. The experiment in a line: Antiproliferative activity against human NCI-H2452 cells incubated for 120 hrs by Celltiter-glo luminescent assay. It is filed as functional, cell-based. The note with it: NCI-H2452, 120 h. In short, it runs like this: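 NCI-H2452 cells (wild-type NF2) exposed to compound over a concentration range; IC50 estimated from the dose-response.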

In test [10] the test system is NCI-H226. As to the kind of experiment: Upregulation of FBXO32 gene expression in human NCI-H226 cells incubated for 8 hrs by RT-qPCR analysis. It is filed as functional, cell-based. The note with it: dose 0.5-1 µM. In short, it runs like this:
as §4

Test [11] relates to NCI-H226. As to the kind of experiment: Downregulation of CTGF gene expression in human NCI-H226 cells incubated for 8 hrs by RT-qPCR analysis. It is filed as functional, cell-based. Conditions: dose 0.5-1 µM. In short, it runs like this: as §4
In test [12] the target is T1, Protein cereblon-TEAD (Homo sapiens). As to the kind of experiment: Protac activity at CRBN/TEAD in human NCI-H226 cells at 1 uM incubated for 10 to 24 hrs by Western blot analysis. It is filed as cell-based. The note with it: time 10-24 hrs. An outline of the steps:
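Time course in NCI-H226 cells: 1 μM compound for 1 to 24 h, pan-TEAD Western blot quantified. Mean ± SEM of three independent replicates.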

The target is the same in test [13]. The experiment in a line: Protac activity at CRBN/TEAD in human NCI-H226 cells at 0.1 uM incubated for 24 hrs by Western blot analysis. Format: cell-based. In short, it runs like this:
as §1

Test [14] deals with NCI-H226. The experiment in a line: Downregulation of NPPB gene expression in human NCI-H226 cells incubated for 8 hrs by RT-qPCR analysis. Format: functional, cell-based. The note with it: dose 0.5-1 µM. In short, it runs like this: as §4
Test [15] has as its system NCI-H226. The experiment in a line: Downregulation of AMOTL2 gene expression in human NCI-H226 cells incubated for 8 hrs by RT-qPCR analysis. It is filed as functional, cell-based. Conditions: dose 0.5-1 µM. An outline of the steps: as §4
In a further test the target is Protein cereblon-TEAD. As to the kind of experiment: Protac activity at CRBN/TEAD in human NCI-H226 cells incubated for 24 hrs by Western blot analysis. It is filed as cell-based. An outline of the steps:
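NCI-H226 cells exposed 24 h to compound across a broad concentration range. Pan-TEAD Western blot quantified; DC50 (half-maximal degradation concentration) derived. Mean ± SEM of three independent replicates.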

Test [16] deals with Protein cereblon/Transcriptional enhancer factor TEF-3 (Homo sapiens) (UniProt Q96SW2+Q15561). The experiment in a line: Protac activity at CRBN (unknown origin) /Flag-tagged TEAD4 (unknown origin) transfected in HEK293T cells at 9.75 to 1000 nM pretreated with cycloheximide for 2 hrs followed by compound addition and measured after 24 hrs by Western blot analysis. It is filed as cell-based. Conditions: dose 9.75-1000 nM. In short, it runs like this: as §2

In test [17] the test system is NCI-H226. The experiment in a line: Downregulation of IGFBP3 gene expression in human NCI-H226 cells incubated for 8 hrs by RT-qPCR analysis. The note with it: dose 0.5-1 µM. It is filed as functional, cell-based. In short, it runs like this:
as §4

Test [18] addresses T1, Protein cereblon-TEAD (Homo sapiens). As to the kind of experiment: Protac activity at CRBN/TEAD in human NCI-H226 cells at 1 uM preincubated with thalidomide for 1 hr followed by compound addition and measured after 8 hrs by Western blot analysis. Format: cell-based. An outline of the steps:
as §3

Test [19] has the same target. The experiment in a line: Protac activity at CRBN/TEAD in human NCI-H226 cells at 1 uM preincubated with VT107 for 1 hr followed by compound addition and measured after 8 hrs by Western blot analysis. Format: cell-based. In short, it runs like this: as §3

Calls of active or inactive are those of the source. The calls are words filed in the database; no cut-off is given here. Some results are limits rather than exact numbers.

T1 sequence (Q15562 whole entry partner): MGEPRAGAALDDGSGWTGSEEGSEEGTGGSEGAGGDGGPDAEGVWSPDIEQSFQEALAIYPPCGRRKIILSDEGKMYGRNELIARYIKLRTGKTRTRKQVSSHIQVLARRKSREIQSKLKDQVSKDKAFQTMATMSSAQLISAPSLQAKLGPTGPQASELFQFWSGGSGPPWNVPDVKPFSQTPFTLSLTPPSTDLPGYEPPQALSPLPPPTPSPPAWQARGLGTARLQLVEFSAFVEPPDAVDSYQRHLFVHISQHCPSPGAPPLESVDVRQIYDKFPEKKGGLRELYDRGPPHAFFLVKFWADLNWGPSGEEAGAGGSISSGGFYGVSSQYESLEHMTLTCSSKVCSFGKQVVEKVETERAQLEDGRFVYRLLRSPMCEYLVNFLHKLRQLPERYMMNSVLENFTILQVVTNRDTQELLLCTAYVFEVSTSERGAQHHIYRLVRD
T1 sequence (Q96SW2 whole entry partner): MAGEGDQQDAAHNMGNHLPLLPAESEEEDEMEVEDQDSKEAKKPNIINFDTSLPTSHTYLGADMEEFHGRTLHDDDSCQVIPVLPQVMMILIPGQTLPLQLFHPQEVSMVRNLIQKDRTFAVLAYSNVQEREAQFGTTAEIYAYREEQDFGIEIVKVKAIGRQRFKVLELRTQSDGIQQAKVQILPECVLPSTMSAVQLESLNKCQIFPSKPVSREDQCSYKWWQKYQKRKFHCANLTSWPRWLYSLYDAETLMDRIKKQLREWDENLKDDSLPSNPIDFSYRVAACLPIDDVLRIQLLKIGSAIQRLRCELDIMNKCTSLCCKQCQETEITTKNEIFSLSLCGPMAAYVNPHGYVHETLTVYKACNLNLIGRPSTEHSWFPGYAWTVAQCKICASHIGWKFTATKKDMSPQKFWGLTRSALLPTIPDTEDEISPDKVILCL
T1 sequence (Q99594 2-435 partner limits assumed): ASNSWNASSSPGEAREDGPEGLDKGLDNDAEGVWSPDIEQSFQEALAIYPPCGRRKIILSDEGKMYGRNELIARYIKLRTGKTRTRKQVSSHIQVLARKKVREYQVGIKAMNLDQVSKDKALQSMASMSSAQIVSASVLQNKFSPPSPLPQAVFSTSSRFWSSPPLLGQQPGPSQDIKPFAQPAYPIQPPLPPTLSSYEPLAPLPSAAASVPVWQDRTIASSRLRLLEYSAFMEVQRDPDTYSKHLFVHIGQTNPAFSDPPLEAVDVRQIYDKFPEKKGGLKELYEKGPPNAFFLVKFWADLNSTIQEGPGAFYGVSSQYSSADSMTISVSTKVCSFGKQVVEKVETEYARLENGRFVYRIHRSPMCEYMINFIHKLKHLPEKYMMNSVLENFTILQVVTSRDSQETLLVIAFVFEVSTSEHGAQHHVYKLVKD
T1 sequence (P28347 whole entry): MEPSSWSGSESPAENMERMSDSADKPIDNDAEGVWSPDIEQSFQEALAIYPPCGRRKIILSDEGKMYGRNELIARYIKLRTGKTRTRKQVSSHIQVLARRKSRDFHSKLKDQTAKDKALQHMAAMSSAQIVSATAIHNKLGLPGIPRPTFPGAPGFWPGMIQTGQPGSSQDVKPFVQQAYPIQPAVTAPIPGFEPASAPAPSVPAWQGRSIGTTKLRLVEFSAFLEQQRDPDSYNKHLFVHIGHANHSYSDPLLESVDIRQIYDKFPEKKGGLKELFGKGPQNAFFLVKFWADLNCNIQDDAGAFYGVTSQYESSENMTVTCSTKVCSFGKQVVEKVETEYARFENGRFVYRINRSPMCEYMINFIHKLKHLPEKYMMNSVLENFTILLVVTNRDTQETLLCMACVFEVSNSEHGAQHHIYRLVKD
T1 sequence (Q15561 whole entry partner): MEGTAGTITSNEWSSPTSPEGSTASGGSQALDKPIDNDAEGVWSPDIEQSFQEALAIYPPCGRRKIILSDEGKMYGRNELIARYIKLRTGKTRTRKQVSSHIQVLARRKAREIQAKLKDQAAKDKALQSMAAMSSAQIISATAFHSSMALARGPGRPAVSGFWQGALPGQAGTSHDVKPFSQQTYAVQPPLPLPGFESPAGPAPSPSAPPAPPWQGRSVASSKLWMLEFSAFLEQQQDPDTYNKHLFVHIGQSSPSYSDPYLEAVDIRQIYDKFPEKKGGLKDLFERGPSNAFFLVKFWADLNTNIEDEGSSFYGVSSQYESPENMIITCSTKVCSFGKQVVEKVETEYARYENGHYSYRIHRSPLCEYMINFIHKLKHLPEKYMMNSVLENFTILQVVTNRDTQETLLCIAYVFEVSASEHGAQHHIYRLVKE
Protein cereblon/Transcriptional enhancer factor TEF-3 (Homo sapiens), sequence (Q15561 whole entry, looked up): as the sequence (Q15561 whole entry partner) above
Protein cereblon/Transcriptional enhancer factor TEF-3 (Homo sapiens), sequence (Q96SW2 whole entry, looked up): as the sequence (Q96SW2 whole entry partner) above
Protein cereblon/Programmed cell death protein 2 (Homo sapiens), sequence (Q16342 whole entry, looked up): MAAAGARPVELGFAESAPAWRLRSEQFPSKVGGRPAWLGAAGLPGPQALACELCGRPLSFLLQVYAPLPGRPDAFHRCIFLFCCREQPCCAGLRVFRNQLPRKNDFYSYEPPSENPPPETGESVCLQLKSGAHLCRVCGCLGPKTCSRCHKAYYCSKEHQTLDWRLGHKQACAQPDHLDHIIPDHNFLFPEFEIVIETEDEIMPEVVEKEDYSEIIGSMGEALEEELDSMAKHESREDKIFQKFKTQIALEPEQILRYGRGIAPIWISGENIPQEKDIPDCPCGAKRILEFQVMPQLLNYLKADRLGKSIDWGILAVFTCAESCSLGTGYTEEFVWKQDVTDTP
Protein cereblon/Programmed cell death protein 2 (Homo sapiens), sequence (Q96SW2 whole entry, looked up): as the sequence (Q96SW2 whole entry partner) above
Protein cereblon/Transcriptional enhancer factor TEF-4, sequence (Q96SW2 whole entry): as the sequence (Q96SW2 whole entry partner) above
Protein cereblon/Transcriptional enhancer factor TEF-4, sequence (Q15562 whole entry): as the sequence (Q15562 whole entry partner) above
Protein cereblon/Transcriptional enhancer factor TEF-5 (Homo sapiens), sequence (Q96SW2 whole entry, looked up, canonical isoform): as the sequence (Q96SW2 whole entry partner) above
Protein cereblon/Transcriptional enhancer factor TEF-5 (Homo sapiens), sequence (Q99594 whole entry, looked up, canonical isoform): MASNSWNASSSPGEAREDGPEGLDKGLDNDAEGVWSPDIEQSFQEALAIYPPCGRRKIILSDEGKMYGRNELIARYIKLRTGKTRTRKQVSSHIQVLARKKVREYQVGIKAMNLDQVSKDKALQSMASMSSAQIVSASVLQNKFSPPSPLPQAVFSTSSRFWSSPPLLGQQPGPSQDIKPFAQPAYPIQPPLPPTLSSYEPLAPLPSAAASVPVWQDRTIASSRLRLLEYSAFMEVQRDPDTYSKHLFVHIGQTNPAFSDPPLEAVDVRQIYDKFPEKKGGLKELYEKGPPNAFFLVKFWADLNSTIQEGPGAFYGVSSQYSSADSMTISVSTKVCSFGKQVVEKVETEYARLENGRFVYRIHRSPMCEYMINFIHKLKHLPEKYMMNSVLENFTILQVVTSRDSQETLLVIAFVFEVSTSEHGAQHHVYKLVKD
Protein cereblon/Transcriptional enhancer factor TEF-1 (Homo sapiens), sequence (P28347 whole entry, looked up): as the sequence (P28347 whole entry) above
Protein cereblon/Transcriptional enhancer factor TEF-1 (Homo sapiens), sequence (Q96SW2 whole entry, looked up): as the sequence (Q96SW2 whole entry partner) above

On to `C[C@H](NC(=O)c1ccc2c(-c3ccc(C(F)(F)F)cc3)cccc2c1)c1cccc(NCCCCCNc2cccc3c2C(=O)N(C2CCC(=O)NC2=O)C3=O)n1` (some centres undefined), for which, in the test with NCI-H226 [1], half-maximal inhibition (IC50) was put at 810 nM. This counts as sub-micromolar.

For the molecule `C[C@H](NC(=O)c1ccc2c(-c3ccc(C(F)(F)F)cc3)cccc2c1)c1cccc(NCCOCCNc2ccc3c(c2)C(=O)N(C2CCC(=O)NC2=O)C3=O)n1` (some centres undefined), in the test with NCI-H226 [1], the midpoint of inhibition, the IC50, lay at 350 nM. This IC50 lies about 2.3-fold lower than the previous one.

As to `C[C@H](NC(=O)c1ccc2c(-c3ccc(C(F)(F)F)cc3)cccc2c1)c1cccc(NCCOCCOCCOCCNc2ccc3c(c2)C(=O)N(C2CCC(=O)NC2=O)C3=O)n1` (some centres undefined), the IC50 with NCI-H226 [1] was determined as 230 nM. Besides, in test [2], the result was Active.

As for `C[C@H](NC(=O)c1ccc2c(-c3ccc(C(F)(F)F)cc3)cccc2c1)c1cccc(NCCOCCOCCNc2ccc3c(c2)C(=O)N(C2CCC(=O)NC2=O)C3=O)n1` (some centres undefined), the IC50 in the test on NCI-H226 [1] was 210 nM; in the test with NCI-H2452, greater than 10000 nM. For the same molecule, the outcome (in test [2]; in test [7]; with NCI-H226 [8]; in the test on NCI-H226 [10]; in the test with NCI-H226 [11]; in [12]) was Active. Also, the result in the test on NCI-H226 [14], in the test with NCI-H226 [15] and in the test on NCI-H226 [17] was Active. In addition, the result in [3], in test [5], in [9], in test [16], in test [18] and in test [19] was inactive. The DC50 in test [4] was found to be 54.1 nM; on Protein cereblon-TEAD, 32.7 nM. The Emax in test [6] is 40%. Moreover, the Activity in test [13] was found to be 42.4%.

`C[C@H](NC(=O)c1ccc2c(-c3ccc(C(F)(F)F)cc3)cccc2c1)c1cccc(NCCOCCOCCOCCNc2cccc3c2C(=O)N(C2CCC(=O)NC2=O)C3=O)n1` (some centres undefined) gave an IC50 in the test with NCI-H226 [1] of 260 nM. Moreover, in test [2], the result was Active. Besides, the Activity in [13] is 45.1%. This molecule also had a DC50 at Protein cereblon-TEAD of 39.7 nM.

`C[C@H](NC(=O)c1ccc2c(-c3ccc(C(F)(F)F)cc3)cccc2c1)c1cccc(NCCOCCOCCNc2cccc3c2C(=O)N(C2CCC(=O)NC2=O)C3=O)n1` (some centres undefined) returned an IC50 in the test on NCI-H226 [1] of 290 nM. Moreover, the outcome in [2] was Active.

In the case of `C[C@H](NC(=O)c1ccc2c(-c3ccc(C(F)(F)F)cc3)cccc2c1)c1cccc(NCCCCCCCCNc2cccc3c2C(=O)N(C2CCC(=O)NC2=O)C3=O)n1` (some centres undefined), it took 5110 nM to reach half-maximal inhibition with NCI-H226 [1] (IC50).

In the case of `C[C@H](NC(=O)c1ccc2c(-c3ccc(C(F)(F)F)cc3)cccc2c1)c1cccc(NCCCNc2cccc3c2C(=O)N(C2CCC(=O)NC2=O)C3=O)n1` (some centres undefined), the IC50 with NCI-H226 [1] was 940 nM.

`C[C@H](NC(=O)c1ccc2c(-c3ccc(C(F)(F)F)cc3)cccc2c1)c1cccc(NCCNc2cccc3c2C(=O)N(C2CCC(=O)NC2=O)C3=O)n1` (some centres undefined): in the test with NCI-H226 [1], inhibition was half-maximal at 1510 nM (IC50).

Regarding `C[C@H](NC(=O)c1ccc2c(-c3ccc(C(F)(F)F)cc3)cccc2c1)c1cccc(NCCOCCNc2cccc3c2C(=O)N(C2CCC(=O)NC2=O)C3=O)n1` (some centres undefined), in the test on NCI-H226 [1], the midpoint of inhibition, the IC50, lay at 340 nM. This IC50 lies about 4.4-fold lower than the previous one.

`C[C@H](NC(=O)c1ccc2c(-c3ccc(C(F)(F)F)cc3)cccc2c1)c1cccc(NCCCCCCNc2cccc3c2C(=O)N(C2CCC(=O)NC2=O)C3=O)n1` (some centres undefined) yielded a half-inhibitory concentration (IC50) in the test on NCI-H226 [1] of 1150 nM.

Molecule `C[C@H](NC(=O)c1ccc2c(-c3ccc(C(F)(F)F)cc3)cccc2c1)c1cccc(N)n1` displayed an IC50 with NCI-H226 [1] of 30 nM.

In the test with NCI-H226 [1], `C[C@H](NC(=O)c1ccc2c(-c3ccc(C(F)(F)F)cc3)cccc2c1)c1cccc(NCCCCCCCNc2cccc3c2C(=O)N(C2CCC(=O)NC2=O)C3=O)n1` (some centres undefined) returned an IC50 of 2650 nM.

Take `C[C@H](NC(=O)c1ccc2c(-c3ccc(C(F)(F)F)cc3)cccc2c1)c1cccc(NCCCCNc2cccc3c2C(=O)N(C2CCC(=O)NC2=O)C3=O)n1` (some centres undefined): 1180 nM corresponded to half-maximal inhibition in the test with NCI-H226 [1] (IC50). Compared with the last molecule, the IC50 is about 2.2-fold lower.
